The record followed here is ChEMBL document CHEMBL1909505, “Leonurine-cysteine analog conjugates as a new class of multifunctional anti-myocardial ischemia agent” (Eur J Med Chem, 2011).

The structures appear in SMILES notation. The source made the active and inactive calls. The rule behind the calls is not given here.

Assay [1] is filed under the species Rattus norvegicus. The assay can be described thus: Cardioprotective activity against hypoxia-induced Sprague-Dawley NRVM damage assessed as increased cell viability at 0.1 uM treated 12 hrs before hypoxia challenge measured after 5 hrs by MTT assay. It is filed as functional. An outline of the steps: (§1)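 Myocytes seeded at 1×10^5 cells/mL and cultured 72 h at 37 °C in 5% CO2, pretreated 12 h, then exposed to hypoxic solution. MTT added for 4 h, formazan dissolved in DMSO, absorbance read at 570 nm. Viability given as percent of normoxic control, taken as 100%.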
(In general: Tetrazolium assays rely on reduction of a dye to a coloured formazan, in cell work by metabolically active cells.)

The nature of assay [2]: Cardioprotective activity against hypoxia-induced Sprague-Dawley NRVM damage assessed as inhibition of LDH release at 0.1 uM treated 12 hrs before hypoxia challenge measured after 5 hrs. It is filed as functional. Particulars: Rattus norvegicus. Background: Release of lactate dehydrogenase indicates damage to the cell membrane.
Assay [3] is described as follows: Cardioprotective activity against hypoxia-induced Sprague-Dawley NRVM damage assessed as increase in hydrogen sulfide level at 0.1 uM treated 12 hrs before hypoxia challenge measured after 5 hrs. It is filed as functional. Particulars: Rattus norvegicus.
For assay [4], the species on record is Rattus norvegicus. The assay can be described thus: Cardioprotective activity against hypoxia-induced Sprague-Dawley NRVM damage assessed as increased cell viability at 0.1 umol/L treated 12 hrs before hypoxia challenge measured after 5 hrs by MTT assay. The assay is classed as functional. An outline of the steps: as §1
Assay [5] in a line: Cardioprotective activity against hypoxia-induced Sprague-Dawley NRVM damage assessed as inhibition of LDH release treated 12 hrs before hypoxia challenge measured after 5 hrs. The assay is classed as functional. Particulars: Rattus norvegicus.
The nature of assay [6]: Cardioprotective activity against hypoxia-induced Sprague-Dawley NRVM damage assessed as increase in hydrogen sulfide level treated 12 hrs before hypoxia challenge measured after 5 hrs. The conditions noted are these: Rattus norvegicus. The assay is classed as functional. The gist of the method:
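H2S in culture medium: 0.5 mL supernatant mixed with 0.25 mL 1% zinc acetate, then 0.25 mL 10% TCA to remove protein, centrifuged 12,000 g for 10 min at 4 °C. Absorbance read at 670 nm in duplicate against a same-day NaHS calibration curve. Cells pretreated 12 h before hypoxia; three or six samples.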

Assay [7] is described as follows: Cardioprotective activity against hypoxia-induced Sprague-Dawley NRVM damage assessed as decrease in ROS level treated 12 hrs before hypoxia challenge measured after 5 hrs […]. The conditions noted are these: Rattus norvegicus. The assay is classed as functional. An outline of the steps:
(§2)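 Kit assays per the manufacturer for ROS level and catalase activity in hypoxic myocytes pretreated 12 h. Means ± S.E.M. from three samples; t-test versus the model group.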

The species entered for assay [8] is Rattus norvegicus. The assay can be described thus: Cardioprotective activity against hypoxia-induced Sprague-Dawley NRVM damage assessed as decrease in MDA level treated 12 hrs before hypoxia challenge measured after 5 hrs […]. It is filed as functional.
A short description of assay [9]: Cardioprotective activity against hypoxia-induced Sprague-Dawley NRVM damage assessed as increase in SOD activity treated 12 hrs before hypoxia challenge measured after 5 hrs […]. It is filed as functional. The conditions noted are these: Rattus norvegicus.
Assay [10] in a line: Cardioprotective activity against hypoxia-induced Sprague-Dawley NRVM damage assessed as increase in CAT activity treated 12 hrs before hypoxia challenge measured after 5 hrs […]. The assay is classed as functional. Particulars: Rattus norvegicus. An outline of the steps:
as §2

The nature of assay [11]: Antiapoptotic activity against hypoxia-induced Sprague-Dawley NRVM assessed as decrease in nuclei-shrunk treated 12 hrs before hypoxia challenge measured after 5 hrs using Hoechst 33258 staining-based by fluorescence microscopy. It is filed as functional. The conditions noted are these: Rattus norvegicus. The gist of the method: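 After 12 h pretreatment and hypoxia, myocytes were stained with Hoechst 33258 and photographed under fluorescence (×400). Each image is representative of three independent observations.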

A short description of assay [12]: Antiapoptotic activity against hypoxia-induced Sprague-Dawley NRVM assessed as decrease in nuclear condensation treated 12 hrs before hypoxia challenge measured after 5 hrs by transmission electron microscopy. It is filed as functional. Particulars: Rattus norvegicus. The gist of the method:
(§3)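 Neonatal rat ventricular myocytes cultured 72 h (DMEM, 10% FBS, 5-bromodeoxyuridine), pretreated 12 h, then put in hypoxic solution. Cells fixed 2 h in 2.5% glutaraldehyde in PBS, post-fixed 1 h in 1% osmium tetroxide, dehydrated through graded ethanol, embedded in Epon 812, and examined by transmission electron microscopy (×11000). Compared with normoxic and hypoxic untreated groups.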

Assay [13] can be described thus: Antiapoptotic activity against hypoxia-induced Sprague-Dawley NRVM assessed as decrease in nucleus aggregation treated 12 hrs before hypoxia challenge measured after 5 hrs by transmission electron microscopy. The assay is classed as functional. The conditions noted are these: Rattus norvegicus. An outline of the steps: as §3
Assay [14] can be described thus: Antiapoptotic activity against hypoxia-induced Sprague-Dawley NRVM assessed as increase in myofilaments integrity preservation treated 12 hrs before hypoxia challenge measured after 5 hrs by transmission electron microscopy. It is filed as functional. Particulars: Rattus norvegicus. An outline of the steps:
as §3

Assay [15] in a line: Antiapoptotic activity against hypoxia-induced Sprague-Dawley NRVM assessed as appearance of distinct sarcomeres treated 12 hrs before hypoxia challenge measured after 5 hrs by transmission electron microscopy. The assay is classed as functional. The conditions noted are these: Rattus norvegicus. An outline of the steps: as §3
Assay [16] in a line: Antiapoptotic activity against hypoxia-induced Sprague-Dawley NRVM assessed as decrease in apoptotic cells treated 12 hrs before hypoxia challenge measured after 5 hrs by AnnexinV-FITC/PI staining-based flow cytometric analysis. Particulars: Rattus norvegicus. It is filed as functional, cell-based. The gist of the method: (§4)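 Cardiomyocytes pretreated 12 h before hypoxia. Annexin V-FITC/PI staining done with a kit per the manufacturer, then read by flow cytometry to separate apoptotic from necrotic cells. Means ± S.E.M. from three samples; two-tailed Student's t-test versus the model group.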

Assay [17] can be described thus: Antiapoptotic activity against hypoxia-induced Sprague-Dawley NRVM assessed as inhibition of cell necrosis treated 12 hrs before hypoxia challenge measured after 5 hrs by AnnexinV-FITC/PI staining-based flow cytometric analysis. The assay is classed as functional. Particulars: Rattus norvegicus. An outline of the steps:
as §4

A short description of assay [18]: Antiapoptotic activity against hypoxia-induced Sprague-Dawley NRVM assessed as increase in bcl-2 expression treated 12 hrs before hypoxia challenge measured after 5 hrs by RT-PCR analysis relative to control. It is filed as functional. The conditions noted are these: Rattus norvegicus.
Assay [19] is described as follows: Antiapoptotic activity against hypoxia-induced Sprague-Dawley NRVM assessed as decrease in bax expression treated 12 hrs before hypoxia challenge measured after 5 hrs by RT-PCR analysis relative to control. The conditions noted are these: Rattus norvegicus. The assay is classed as functional.
Assay [20] is described as follows: Antiapoptotic activity against hypoxia-induced Sprague-Dawley NRVM assessed as increase in Bcl2 to Bax mRNA expression ratio treated 12 hrs before hypoxia challenge measured after 5 hrs by RT-PCR analysis relative to control. The conditions noted are these: Rattus norvegicus. It is filed as functional.
The nature of assay [21]: Down regulation of caspase-3 expression in hypoxia-induced Sprague-Dawley NRVM treated 12 hrs before hypoxia challenge measured after 5 hrs by RT-PCR down analysis relative to control. The conditions noted are these: Rattus norvegicus. It is filed as functional.
Assay [22] is described as follows: Antiapoptotic activity against hypoxia-induced Sprague-Dawley NRVM assessed as decrease in cleaved-caspase-3 to procaspase-3 ratio treated 12 hrs before hypoxia challenge measured after 5 hrs by Western blot analysis relative to control. Particulars: Rattus norvegicus. Background: Immunoblotting shows a protein as a band on a membrane.

Regarding `COc1cc(C(=O)OCCCCNC(=N)N)cc(OC)c1O`, the result in assay [1] and in assay [3] was Active. Moreover, the inhibition result in [2] is “Active”.

As to `C#CCSC[C@H](N)C(=O)O`, the result in assay [1] and in [3] was Active. Besides, in assay [2], the inhibition result is “Active”.

For `C#CCSC[C@H](N)C(=O)Oc1c(OC)cc(C(=O)OCCCCNC(=N)N)cc1OC`, the result in assay [4], in [6], in assay [1], in assay [3], in assay [7] and in assay [8] was Active. Also, the result in assay [9], in assay [10], in [11], in assay [12], in assay [13] and in [14] was Active. Moreover, the result in assay [15], in assay [16], in assay [21] and in assay [22] was Active. The inhibition result in [5] and in [2] was “Active” throughout. Moreover, in assay [17], the inhibition result was “inactive”. The fold change (FC) came to 0.98 in assay [18], 0.89 in assay [19] and 1.22 in [20].

In the case of `COc1cc(C(=O)OCCCCNC(=N)N)cc(OC)c1OC(=O)CCSSCCC(=O)Oc1c(OC)cc(C(=O)OCCCCNC(=N)N)cc1OC`, in [4], the outcome was Active. For the same compound, the inhibition entry in [5] is “Active”. Moreover, the outcome in assay [6] was inactive.

As to `C=CCSC[C@H](N)C(=O)Oc1c(OC)cc(C(=O)OCCCCNC(=N)N)cc1OC`, the result in [4] and in assay [6] was Active. Also, the inhibition result in [5] is “Active”.
